Source: ChEMBL document CHEMBL4024768, “Discovery and Optimization of Thiazolidinyl and Pyrrolidinyl Derivatives as Inhaled PDE4 Inhibitors for Respiratory Diseases” (J Med Chem, 2017)

Key:
[1] = target: High affinity 3',5'-cyclic-AMP phosphodiesterase 7A (Homo sapiens, UniProt Q13946); assay: Inhibition of human recombinant PDE7A expressed insect sf9 cells by radiometric assay
Summary of the method: (§1)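 Human recombinant PDEs expressed in Sf9 cells, except PDE6 purified from bovine retina. Radiometric two-step method, modified from Thompson and Appleman. Five concentrations in duplicate, starting at 30 μM with 1:10 serial dilution, 1% final DMSO.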

[2] = target: cGMP-dependent 3',5'-cyclic phosphodiesterase (Homo sapiens, UniProt O00408); assay: Inhibition of human recombinant PDE2A expressed insect sf9 cells by radiometric assay; summary of the method: as §1
Sequence of cGMP-dependent 3',5'-cyclic phosphodiesterase (O00408 whole entry): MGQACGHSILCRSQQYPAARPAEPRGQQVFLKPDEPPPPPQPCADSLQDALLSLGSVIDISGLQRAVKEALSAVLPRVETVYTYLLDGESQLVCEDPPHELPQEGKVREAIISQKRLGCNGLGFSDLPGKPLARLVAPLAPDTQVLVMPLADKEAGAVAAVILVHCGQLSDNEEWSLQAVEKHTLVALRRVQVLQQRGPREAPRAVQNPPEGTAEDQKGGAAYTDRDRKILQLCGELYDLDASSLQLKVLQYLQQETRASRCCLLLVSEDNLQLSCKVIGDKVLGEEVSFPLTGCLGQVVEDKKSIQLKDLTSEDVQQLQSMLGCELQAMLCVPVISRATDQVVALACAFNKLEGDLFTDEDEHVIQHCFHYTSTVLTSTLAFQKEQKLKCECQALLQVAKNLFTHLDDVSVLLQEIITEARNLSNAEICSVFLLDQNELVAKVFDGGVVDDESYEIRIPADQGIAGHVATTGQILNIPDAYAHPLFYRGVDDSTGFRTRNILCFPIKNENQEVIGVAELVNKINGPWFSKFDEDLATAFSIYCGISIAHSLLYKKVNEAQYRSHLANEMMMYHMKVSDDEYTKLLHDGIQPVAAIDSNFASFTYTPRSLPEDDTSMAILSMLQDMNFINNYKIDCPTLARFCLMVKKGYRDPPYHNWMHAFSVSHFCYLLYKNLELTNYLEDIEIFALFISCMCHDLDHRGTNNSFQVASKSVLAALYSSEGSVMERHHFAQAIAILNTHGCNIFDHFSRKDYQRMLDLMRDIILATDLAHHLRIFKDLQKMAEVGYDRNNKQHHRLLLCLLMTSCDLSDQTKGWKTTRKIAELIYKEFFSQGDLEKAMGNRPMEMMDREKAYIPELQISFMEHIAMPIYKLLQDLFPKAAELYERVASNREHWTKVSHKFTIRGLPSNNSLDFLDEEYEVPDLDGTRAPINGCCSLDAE

[3] = target: High affinity cAMP-specific and IBMX-insensitive 3',5'-cyclic phosphodiesterase 8A (Homo sapiens, UniProt O60658); assay: Inhibition of human recombinant PDE8A1 expressed insect sf9 cells by radiometric assay; summary of the method: as §1
Sequence of High affinity cAMP-specific and IBMX-insensitive 3',5'-cyclic phosphodiesterase 8A (O60658 whole entry): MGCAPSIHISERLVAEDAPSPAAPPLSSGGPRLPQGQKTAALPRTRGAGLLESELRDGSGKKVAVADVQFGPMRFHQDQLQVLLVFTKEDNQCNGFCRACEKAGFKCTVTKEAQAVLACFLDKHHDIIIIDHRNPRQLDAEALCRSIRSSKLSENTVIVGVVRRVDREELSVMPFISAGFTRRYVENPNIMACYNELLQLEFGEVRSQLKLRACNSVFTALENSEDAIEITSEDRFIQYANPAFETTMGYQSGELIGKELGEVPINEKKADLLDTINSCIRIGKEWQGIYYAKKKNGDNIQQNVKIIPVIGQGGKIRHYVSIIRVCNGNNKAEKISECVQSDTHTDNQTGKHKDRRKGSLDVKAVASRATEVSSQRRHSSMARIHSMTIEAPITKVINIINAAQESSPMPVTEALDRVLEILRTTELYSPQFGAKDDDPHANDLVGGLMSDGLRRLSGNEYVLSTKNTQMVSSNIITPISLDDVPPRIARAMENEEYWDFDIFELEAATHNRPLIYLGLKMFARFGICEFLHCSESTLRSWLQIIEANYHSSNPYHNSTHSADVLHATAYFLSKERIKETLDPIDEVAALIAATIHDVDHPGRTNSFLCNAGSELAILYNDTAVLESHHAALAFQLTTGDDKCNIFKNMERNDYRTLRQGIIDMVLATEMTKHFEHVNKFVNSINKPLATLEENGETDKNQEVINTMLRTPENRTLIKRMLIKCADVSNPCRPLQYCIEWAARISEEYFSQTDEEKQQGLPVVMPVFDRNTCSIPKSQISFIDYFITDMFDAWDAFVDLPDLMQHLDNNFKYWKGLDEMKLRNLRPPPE

[4] = target: T1, Amine oxidase [flavin-containing] A (Homo sapiens, UniProt P21397); assay: Binding affinity to human monoamine oxidase A at 1 uM
T1 sequence (P21397 whole entry): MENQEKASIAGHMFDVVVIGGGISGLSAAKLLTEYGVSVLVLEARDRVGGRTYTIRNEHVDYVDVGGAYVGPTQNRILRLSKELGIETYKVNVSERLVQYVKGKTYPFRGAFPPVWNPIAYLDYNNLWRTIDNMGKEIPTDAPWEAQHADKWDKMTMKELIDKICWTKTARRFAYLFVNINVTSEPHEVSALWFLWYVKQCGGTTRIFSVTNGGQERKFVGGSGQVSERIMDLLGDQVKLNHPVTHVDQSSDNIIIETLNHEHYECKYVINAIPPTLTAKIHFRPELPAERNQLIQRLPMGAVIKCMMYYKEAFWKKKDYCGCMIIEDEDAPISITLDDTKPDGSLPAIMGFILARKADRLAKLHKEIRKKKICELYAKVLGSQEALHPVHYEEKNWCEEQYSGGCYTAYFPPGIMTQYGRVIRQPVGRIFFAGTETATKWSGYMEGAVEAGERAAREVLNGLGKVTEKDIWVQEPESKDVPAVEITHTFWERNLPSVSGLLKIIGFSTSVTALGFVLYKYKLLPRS
Summary of the method: (§2)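 Off-target screening panel of about 400 receptors, enzymes and ion channels, run at 1 μM. Result expressed as % binding.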

[5] = Tmax in Sprague-Dawley rat plasma at 1 umol/kg, it administered as micronized powder measured up to 24 hrs post dose by electrospray LC-MS analysis; format: ADME, cell-free; settings: inhaled or intranasal
Summary of the method: (§3)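 Sprague-Dawley rats (250−400 g) dosed intratracheally with micronized dry powder blended with coarse lactose, delivered by insufflator under isoflurane anaesthesia. Blood collected in heparinized tubes and spun at 1200g for 15 min. Lung sampled at 0.25, 1, 2, 4, 8, 16 and 24 h, n = 3 per time point.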

[6] = Inhibition of PDE4 in human U937 cell lysates assessed as residual cAMP after 2.5 mins by LANCE assay
[7] = Intrinsic clearance in human liver microsomes at 1 uM measured after 60 mins in presence NADPH by LC-MS/MS analysis; format: ADME, microsome; settings: read-out: CLH
Summary of the method: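 Compound at 1 μM with human liver microsomes (0.8 mg protein/mL) in Dulbecco's buffer pH 7.4, 1 mM NADPH, 37 °C, in duplicate. Sampled at 0, 5, 10, 20, 30 and 60 min, quenched with ice-cold acetonitrile, and unchanged compound measured by LC−MS/MS. No-NADPH controls; midazolam (1 μM) as phase I control.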

[8] = Metabolic stability in human lung S9 fraction assessed as compound remaining at 1 uM measured after 60 mins in presence of NADPH by LC-MS/MS analysis; format: ADME; settings: read-out: Stability
[9] = Tmax in Sprague-Dawley rat lung at 1 umol/kg, it administered as micronized powder measured up to 24 hrs post dose by electrospray LC-MS analysis; format: ADME, tissue-based; settings: inhaled or intranasal; summary of the method: as §3
Cytochrome P450 3A4 = Cytochrome P450 3A4 (Homo sapiens, UniProt P08684); assay: Binding affinity to human liver microsomes CYP3A4 at 1 uM; format: ADME; summary of the method: as §2
[10] = Inhibition of PDE4 in human PBMC assessed as reduction in LPS-induced TNFalpha release after 18 hrs by quantitative ELISA
[11] = target: Voltage-gated inwardly rectifying potassium channel KCNH2 (Homo sapiens, UniProt Q12809); assay: Inhibition of human ERG at 1 uM
[12] = target: Dual specificity calcium/calmodulin-dependent 3',5'-cyclic nucleotide phosphodiesterase 1A (Homo sapiens, UniProt P54750); assay: Inhibition of human recombinant PDE1A expressed insect sf9 cells by radiometric assay; summary of the method: as §1
[13] = target: cGMP-inhibited 3',5'-cyclic phosphodiesterase 3A (Homo sapiens, UniProt Q14432); assay: Inhibition of human recombinant PDE3A expressed insect sf9 cells by radiometric assay; summary of the method: as §1
Sequence of cGMP-inhibited 3',5'-cyclic phosphodiesterase 3A (Q14432 whole entry): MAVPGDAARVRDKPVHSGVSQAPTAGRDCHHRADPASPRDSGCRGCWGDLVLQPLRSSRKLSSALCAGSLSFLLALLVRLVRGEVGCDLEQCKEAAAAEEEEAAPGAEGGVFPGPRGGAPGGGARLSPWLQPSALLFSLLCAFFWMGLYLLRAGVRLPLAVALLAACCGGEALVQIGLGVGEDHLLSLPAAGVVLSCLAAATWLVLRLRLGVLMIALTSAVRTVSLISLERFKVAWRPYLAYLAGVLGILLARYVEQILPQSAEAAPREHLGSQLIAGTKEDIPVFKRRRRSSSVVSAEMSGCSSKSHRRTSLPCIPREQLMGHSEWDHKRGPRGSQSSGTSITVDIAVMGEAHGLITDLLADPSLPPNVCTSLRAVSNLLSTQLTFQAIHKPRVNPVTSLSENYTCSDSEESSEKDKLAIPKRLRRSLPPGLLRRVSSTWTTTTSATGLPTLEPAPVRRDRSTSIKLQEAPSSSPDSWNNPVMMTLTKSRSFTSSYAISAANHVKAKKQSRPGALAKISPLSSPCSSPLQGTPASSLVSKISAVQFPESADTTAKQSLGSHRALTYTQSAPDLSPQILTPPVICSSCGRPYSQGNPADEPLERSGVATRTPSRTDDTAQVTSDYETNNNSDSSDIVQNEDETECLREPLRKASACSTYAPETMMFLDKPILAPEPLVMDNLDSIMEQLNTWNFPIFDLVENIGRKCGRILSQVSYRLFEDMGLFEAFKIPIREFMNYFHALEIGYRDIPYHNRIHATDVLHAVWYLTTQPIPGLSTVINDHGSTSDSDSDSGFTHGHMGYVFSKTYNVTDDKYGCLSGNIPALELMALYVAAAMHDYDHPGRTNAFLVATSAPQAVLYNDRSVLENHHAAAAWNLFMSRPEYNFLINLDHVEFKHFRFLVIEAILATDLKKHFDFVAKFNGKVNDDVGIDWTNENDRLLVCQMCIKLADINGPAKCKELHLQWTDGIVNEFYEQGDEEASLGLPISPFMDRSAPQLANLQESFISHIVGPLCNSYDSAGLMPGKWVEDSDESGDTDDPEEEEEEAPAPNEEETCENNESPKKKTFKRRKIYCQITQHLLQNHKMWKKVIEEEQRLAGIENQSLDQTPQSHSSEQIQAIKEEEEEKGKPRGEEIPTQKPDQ

[14] = Intrinsic clearance in human hepatocytes assessed per million cells at 1 uM measured after 90 mins by LC-MS/MS analysis; format: ADME, cell-based, Hepatocyte; settings: read-out: CLH
Summary of the method: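 Compound at 1 μM with hepatocytes (1 million cells/mL) in Leibovitz L-15 at 37 °C, in duplicate. Sampled at 0, 10, 20, 30, 60 and 90 min, quenched with ice-cold acetonitrile, centrifuged, and unchanged compound measured by LC−MS/MS. Included 7-ethoxycoumarin and 7-hydroxycoumarin activity controls and cell-free medium controls.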

[15] = Apparent permeability across basolateral to apical side in human Caco2 cells at 10 uM after 2 hrs by LC-MS/MS analysis; format: ADME, cell-based; settings: Caco-2
[16] = target: 3',5'-cyclic-AMP phosphodiesterase 4B (Homo sapiens, UniProt Q07343); assay: Inhibition of human recombinant PDE4B expressed insect sf9 cells by radiometric assay; summary of the method: as §1
Sequence of 3',5'-cyclic-AMP phosphodiesterase 4B (Q07343 whole entry): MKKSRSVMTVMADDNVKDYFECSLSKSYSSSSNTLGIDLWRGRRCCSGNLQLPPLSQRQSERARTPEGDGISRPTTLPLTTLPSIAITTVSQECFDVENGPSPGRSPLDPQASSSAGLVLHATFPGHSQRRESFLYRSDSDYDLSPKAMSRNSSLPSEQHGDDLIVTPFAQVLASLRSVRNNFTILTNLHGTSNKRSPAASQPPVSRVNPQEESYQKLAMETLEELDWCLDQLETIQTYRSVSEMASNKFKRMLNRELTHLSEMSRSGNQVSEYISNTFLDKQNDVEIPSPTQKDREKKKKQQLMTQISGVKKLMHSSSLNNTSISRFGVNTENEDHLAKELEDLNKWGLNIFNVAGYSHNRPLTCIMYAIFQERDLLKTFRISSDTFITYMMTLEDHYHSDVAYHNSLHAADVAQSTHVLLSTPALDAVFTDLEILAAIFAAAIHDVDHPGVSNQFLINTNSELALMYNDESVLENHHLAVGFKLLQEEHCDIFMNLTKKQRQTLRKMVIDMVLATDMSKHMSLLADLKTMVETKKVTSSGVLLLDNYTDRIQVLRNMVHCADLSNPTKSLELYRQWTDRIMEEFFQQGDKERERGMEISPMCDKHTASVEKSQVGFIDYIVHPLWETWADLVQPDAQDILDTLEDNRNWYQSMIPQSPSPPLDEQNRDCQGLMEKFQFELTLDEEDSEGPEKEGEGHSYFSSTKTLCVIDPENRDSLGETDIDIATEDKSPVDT

[17] = target: Dual 3',5'-cyclic-AMP and -GMP phosphodiesterase 11A (Homo sapiens, UniProt Q9HCR9); assay: Inhibition of human recombinant PDE11A4 expressed insect sf9 cells by radiometric assay; summary of the method: as §1
Sequence of Dual 3',5'-cyclic-AMP and -GMP phosphodiesterase 11A (Q9HCR9 whole entry): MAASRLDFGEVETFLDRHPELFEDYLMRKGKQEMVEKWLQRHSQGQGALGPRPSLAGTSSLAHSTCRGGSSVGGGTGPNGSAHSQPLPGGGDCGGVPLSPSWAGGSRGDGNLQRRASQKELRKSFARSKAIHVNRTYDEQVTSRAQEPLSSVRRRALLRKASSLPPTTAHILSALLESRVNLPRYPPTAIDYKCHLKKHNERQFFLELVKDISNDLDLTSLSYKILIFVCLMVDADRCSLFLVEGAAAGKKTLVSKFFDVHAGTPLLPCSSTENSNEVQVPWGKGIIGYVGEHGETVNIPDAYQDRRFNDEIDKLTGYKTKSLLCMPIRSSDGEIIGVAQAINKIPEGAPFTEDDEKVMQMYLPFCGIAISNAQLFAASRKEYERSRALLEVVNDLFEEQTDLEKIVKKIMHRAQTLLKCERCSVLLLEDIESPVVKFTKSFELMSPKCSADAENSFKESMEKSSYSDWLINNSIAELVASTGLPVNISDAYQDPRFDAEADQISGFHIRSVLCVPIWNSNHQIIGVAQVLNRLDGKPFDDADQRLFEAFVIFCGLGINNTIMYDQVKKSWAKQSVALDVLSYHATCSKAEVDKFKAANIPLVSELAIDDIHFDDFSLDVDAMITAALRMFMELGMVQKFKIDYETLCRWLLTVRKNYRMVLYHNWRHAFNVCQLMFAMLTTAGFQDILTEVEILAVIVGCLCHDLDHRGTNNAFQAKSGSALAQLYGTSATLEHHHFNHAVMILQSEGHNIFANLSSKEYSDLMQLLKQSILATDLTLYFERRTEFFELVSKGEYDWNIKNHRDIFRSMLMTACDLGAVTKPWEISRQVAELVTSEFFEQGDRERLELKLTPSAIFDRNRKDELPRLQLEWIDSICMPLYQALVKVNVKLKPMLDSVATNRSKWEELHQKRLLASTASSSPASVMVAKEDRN

Plasma = assay: Cmax in Sprague-Dawley rat plasma at 1 umol/kg, it administered as micronized powder measured up to 24 hrs post dose by electrospray LC-MS analysis; format: ADME, cell-free; design: dose 1 umol/kg; settings: inhaled_or_intranasal; summary of the method: as §3
[18] = MRTlast in Sprague-Dawley rat plasma at 1 umol/kg, it administered as micronized powder measured up to 24 hrs post dose by electrospray LC-MS analysis; format: ADME, cell-free; settings: inhaled or intranasal; summary of the method: as §3
Lung = assay: Cmax in Sprague-Dawley rat lung at 1 umol/kg, it administered as micronized powder measured up to 24 hrs post dose by electrospray LC-MS analysis; format: ADME, tissue-based; design: dose 1 umol/kg; settings: in vivo, inhaled_or_intranasal; summary of the method: as §3
Rattus norvegicus = assay: Anti-inflammatory activity in OVA-induced airway inflammation Brown Norway rat model assessed inhibition of eosinophils recruitment in bronchoalveolar lavage fluid administered intratracheally as powder formulation 2 hrs before aerosolized OVA challenge measured at 24 hrs post aerosolized OVA challenge; format: functional; settings: for ED50: inhaled or nasal
Summary of the method: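 Male Brown Norway rats sensitized i.p. with OVA (1 mg/rat) plus Al(OH)3 (100 mg/rat) in saline on 3 consecutive days. Challenged 2–3 weeks later with nose-only 1% OVA aerosol for 30 min. Lactose-blended dry powder (10 mg/kg total powder) insufflated intratracheally; dose taken from needle weight difference. BAL with 3 × 4 mL HBSS/EDTA/HEPES at 24 h; total and differential counts by automated counter. ED50 from fitted dose–response curve.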

[19] = Metabolic stability in human plasma assessed as compound remaining at 1 uM measured after 60 mins in presence of NADPH by LC-MS/MS analysis; format: ADME, cell-free; settings: read-out: Stability

Sequence of High affinity 3',5'-cyclic-AMP phosphodiesterase 7A (Q13946 whole entry): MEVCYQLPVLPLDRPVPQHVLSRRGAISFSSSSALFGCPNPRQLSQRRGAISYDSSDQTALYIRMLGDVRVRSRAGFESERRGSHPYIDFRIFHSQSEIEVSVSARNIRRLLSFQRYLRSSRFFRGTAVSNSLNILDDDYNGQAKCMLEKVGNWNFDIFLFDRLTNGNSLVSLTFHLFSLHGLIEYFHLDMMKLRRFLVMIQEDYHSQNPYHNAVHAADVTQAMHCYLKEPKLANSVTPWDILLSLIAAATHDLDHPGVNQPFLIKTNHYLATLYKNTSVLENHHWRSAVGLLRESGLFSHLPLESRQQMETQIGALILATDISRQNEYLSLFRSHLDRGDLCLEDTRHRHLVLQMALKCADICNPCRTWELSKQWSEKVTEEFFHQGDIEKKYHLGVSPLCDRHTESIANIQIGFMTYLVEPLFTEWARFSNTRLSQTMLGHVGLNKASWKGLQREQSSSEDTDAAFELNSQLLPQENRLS

SMILES | IC50 [1] [µM] | IC50 [2] [µM] | IC50 [3] [µM] | Activity [4] [%] | Tmax [5] [min] | IC50 [6] [nM] | microsomal CLint at 1 µM [7] [µL/min/mg] | remaining at 1 h, 1 µM [8] [%] | Tmax [9] [min] | Activity (Cytochrome P450 3A4) [%] | IC50 [10] [nM] | inhibition (INH) [11] | IC50 [12] [µM] | IC50 [13] [µM] | hepatocyte CLint at 1 µM [14] [µL/min/1e6 cells] | Papp B→A at 2 h, 10 µM [15] [nm/s] | IC50 [16] [nM] | IC50 [17] [µM] | Cmax (Plasma) [pmol/g] | MRT last at 24 h [18] [min] | other results
CN(C)C(=O)c1cccc(S(=O)(=O)N2CCC[C@H]2C(=O)O[C@@H](Cc2c(Cl)c[n+]([O-])cc2Cl)c2ccc(OC(F)F)c(OCC3CC3)c2)c1 (relative stereo) | 3.46 | > 30 | 17 | 76 | 4.98 | 0.0378 | 591 | 71.1 | 4.98 | 73 | 0.032 | Not Active | 25.6 | > 30 | 95.5 | 102 | 0.0881 | > 30 | 20.65 | 64.8 | Cmax (Lung): 16.24 nmol/g; inhibition (Rattus norvegicus): Dose-dependent effect; ED50 (Rattus norvegicus): 0.1 µmol/kg; remaining at 1 h, 1 µM [19]: 108%
CN(C)C(=O)c1cccc(S(=O)(=O)N2CCS[C@H]2C(=O)O[C@@H](Cc2c(Cl)c[n+]([O-])cc2Cl)c2ccc(OC(F)F)c(OCC3CC3)c2)c1 | 0.66 | > 30 | 3.56 | 94 | 4.98 | 0.053 | 287 | 70.2 | 15 | 84 | 0.019 | Not Active | 7.4 | 6.21 | 82.5 | 31.8 | 0.0278 | > 30 | 9.8 | 79.8 | Cmax (Lung): 16.06 nmol/g; inhibition (Rattus norvegicus): Dose-dependent effect; ED50 (Rattus norvegicus): 0.04 µmol/kg; remaining at 1 h, 1 µM [19]: 98%
